Source: ChEMBL document CHEMBL3865803, “Bicyclic octahydrocyclohepta[b]pyrrol-4(1H)one derivatives as novel selective anti-hepatitis C virus agents” (Eur J Med Chem, 2016)

Legend:
Hepatitis C virus [1] = experiment: Antiviral activity against HCV genotype 2a infected in human Huh7.5-FGR-JC1-Rluc2A replicon cells assessed as inhibition of viral RNA replication at 50 uM measured after 48 hrs by luciferase reporter gene assay relative to control; assay type: functional, Hepacivirus hominis; conditions: Huh-7, 48 h
Method in brief: (§1)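 Replicon cells (gt1b firefly luciferase; gt2a Renilla luciferase) in DMEM/10% FBS with G418, ~1 × 10^4 cells/well, dosed 12 h after seeding with 50 µM compound or DMSO (1% final) for 48 h at 37 °C. Cells were PBS-washed and luciferase read; % inhibition was taken versus DMSO-treated cells, mean±SD, n=3.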

[2] = Cytotoxicity against human Huh7.5 cells measured after 48 hrs by MTS assay; assay type: toxicity, cell-based, Huh-7; conditions: for CC50 at 48 h: Huh7.5 cells; for Activity: huh-7, 48 h
Method in brief: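 Parental Huh7.5 cells were treated 12 h after seeding with 8-10 dilutions of compound or DMSO (1% final) for 48 h at 37 °C. Viability was read by MTS bioreduction to formazan. CC50 is the concentration halving the MTS signal, mean ± SD of three independent experiments.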

Hepatitis C virus [3] = experiment: Antiviral activity against HCV genotype 1b infected in human Huh7/Rep-Feo1b replicon cells assessed as inhibition of viral RNA replication at 50 uM measured after 48 hrs by luciferase reporter gene assay relative to control; assay type: functional, Hepacivirus hominis; conditions: Huh-7, 48 h; method in brief: as §1
Hepatitis C virus [4] = experiment: Antiviral activity against HCV genotype 1b infected in human Huh7/Rep-Feo1b replicon cells assessed as inhibition of viral RNA replication measured after 48 hrs by luciferase reporter gene assay; assay type: functional, cell-based, Hepacivirus hominis; conditions: Huh-7, 48 h
Method in brief: (§2)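 EC50 from concentration-response in replicon cells (gt1b firefly, gt2a Renilla luciferase reporter) maintained with G418. Compound added 12 h post-seeding (~1 × 10^4 cells/well), 48 h exposure, DMSO 1% final. Luciferase was compared with DMSO controls; the value is the mean ± SD of three independent 8-12 point quarter-log dilution series, calculated with CalcuSyn.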

[5] = Selectivity index, ratio of CC50 for human Huh7.5 cells to EC50 for HCV genotype 1b infected in human Huh7/Rep-Feo1b replicon cells; parameters: species or system Huh-7
Hepatitis C virus [6] = experiment: Antiviral activity against HCV genotype 2a infected in human Huh7.5-FGR-JC1-Rluc2A replicon cells assessed as inhibition of viral RNA replication incubated for 48 hrs by luciferase reporter gene assay; assay type: functional, cell-based, Hepacivirus hominis; conditions: Huh-7, 48 h; method in brief: as §2
[7] = Selectivity index, ratio of CC50 for human Huh7.5 cells to EC50 for HCV genotype 2a infected in human Huh7.5-FGR-JC1-Rluc2A replicon cells; parameters: species or system Huh-7

Compound | EC50 (Hepatitis C virus [4]) | EC50 (Hepatitis C virus [6]) | inhibition at 50 µM (Hepatitis C virus [1]) | CC50 at 48 h [2] | Activity [2] | inhibition at 50 µM (Hepatitis C virus [3]) | Ratio CC50/EC50 [5] | Ratio CC50/EC50 [7]
CCOC(=O)[C@H](C)N1CC[C@H]2C(=O)CCCC[C@@H]21 |  |  | 83% |  |  |  |  | 
CCOC(=O)[C@@H](C)N1CC[C@H]2C(=O)CCCC[C@@H]21 |  |  | 38% | > 100 µM | 88% | 24% |  | 
CCOC(=O)[C@@H]1C[C@@H]2C(=O)CCCC[C@@H]2N1S(=O)(=O)c1ccc(C(C)(C)C)cc1 (racemic) | 34.4 µM | 13 µM | 94% | > 200 µM |  | 49% | >5.8 | >15.4
Cc1ccc(S(=O)(=O)N2[C@H](C(=O)N3CCOCC3)C[C@@H]3C(=O)CCCC[C@@H]32)cc1 (racemic) |  |  | 12% | > 200 µM |  | 19% |  | 
CCOC(=O)[C@@H]1C[C@@H]2C(=O)CCCC[C@H]2N1S(=O)(=O)c1ccc(C)cc1 (racemic) | 59.4 µM | 8.7 µM | 91% | > 200 µM |  | 51% | 3.4 | 22.9
Cc1ccc(S(=O)(=O)N2[C@H]3CCCCC(=O)[C@@]3(C)C[C@H]2C(=O)O)cc1 (racemic) |  |  | 33% | > 200 µM |  | 41% |  | 
O=C1CCCC[C@@H]2[C@@H](N1)[C@H](c1cccc(F)c1)CN2Cc1ccccc1 (racemic) |  |  | 80% |  |  | 49% |  | 
CCOC(=O)[C@@H]1C[C@@H]2[C@@H](CCC[C@@H]2O)N1S(=O)(=O)c1ccc(C)cc1 (racemic) |  |  | 45% | > 150 µM | 93% | 38% |  | 
CCOC(=O)[C@H]1C[C@H]2C(=O)CCCC[C@H]2N1S(=O)(=O)c1ccc(C)cc1 (racemic) | 7.1 µM | 6.1 µM | 84% | > 200 µM | 77% | 89% | >28.2 | >32.8
CCOC(=O)[C@@H]1C[C@@H]2NC(=O)CCCC[C@@H]2N1S(=O)(=O)c1ccc(C)cc1 (racemic) | 11.6 µM | 8.2 µM | 71% | 143 µM | 92% | 66% | 12.4 | 17.4
Cc1ccc(S(=O)(=O)N2[C@H](C(N)=O)C[C@@H]3C(=O)CCCC[C@@H]32)cc1 (racemic) |  |  | 38% | > 200 µM |  |  |  | 
CCOC(=O)[C@@H]1C[C@@H]2[C@@H](O)CCCC[C@@H]2N1S(=O)(=O)c1ccc(C)cc1 (racemic) |  | 27.6 µM | 77% | > 200 µM |  | 22% |  | 7.3
O=C(O)[C@@H]1C[C@H]2[C@@H](O)CCC[C@H]2N1 (racemic) |  |  | 12% |  |  |  |  | 
CCOC(=O)[C@@H]1C[C@]2(C)C(=O)CCCC[C@@H]2N1S(=O)(=O)c1ccc(C)cc1 (racemic) | 49.1 µM | 14.2 µM | 76% | > 200 µM |  | 50% | 4.1 | 14.1
COc1cccc([C@@H]2CN(Cc3ccccc3)[C@@H]3CCCCC(=O)N[C@H]32)c1 (racemic) |  |  | 54% |  |  | 59% |  | 
Cc1ccc(S(=O)(=O)N2[C@H](C(=O)O)C[C@@H]3C(=O)CCCC[C@@H]32)cc1 (racemic) |  |  | 42% | > 200 µM |  | 14% |  | 
Cl.Cl.Fc1cccc([C@@H]2CN(Cc3ccccc3)[C@@H]3CCCCCN[C@H]32)c1 (racemic) |  |  | 61% | < 50 µM | 11% | 98% |  | 
O=C1CCCC[C@@H]2[C@H]1[C@@H](c1ccccc1)CN2Cc1ccccc1 (racemic) |  |  | 4% |  |  | 38% |  | 
CCOC(=O)[C@@H]1C[C@@H]2C(=O)CCCC[C@@H]2N1S(=O)(=O)c1ccnn1C (racemic) |  |  | 17% | > 200 µM |  |  |  | 
CCOC(=O)[C@@H]1C[C@@H]2/C(=N/OCc3ccccc3)CCCC[C@@H]2N1S(=O)(=O)c1ccc(C)cc1 (racemic) |  |  | 30% | > 200 µM |  |  |  | 
CC(C)(C)OC(=O)N1CC[C@@H]2NC[C@H](c3ccccc3)[C@H]2C(=O)C1.Cl (racemic) |  |  | 47% | > 150 µM | 97% | 48% |  | 
CCNC(=O)[C@@H]1C[C@@H]2C(=O)CCCC[C@@H]2N1S(=O)(=O)c1ccc(C)cc1 (racemic) |  |  | 39% | > 200 µM |  | 15% |  | 
CCOC(=O)[C@@H]1C[C@@H]2C(=O)CCCC[C@@H]2N1S(=O)(=O)c1ccc(Cl)cc1 (racemic) |  | 23.8 µM | 60% | > 200 µM |  | 32% |  | 8.4

The next lines start with results.

EC50 (Hepatitis C virus [4]) | EC50 (Hepatitis C virus [6]) | Compound | inhibition at 50 µM (Hepatitis C virus [1]) | CC50 at 48 h [2] | Activity [2] | inhibition at 50 µM (Hepatitis C virus [3]) | Ratio CC50/EC50 [5] | Ratio CC50/EC50 [7]
2 µM | 1.2 µM | OC1CCCC[C@H]2[C@H]1[C@@H](c1cccc(F)c1)CN2Cc1ccccc1 (mixture of isomers) | 99% | 36.9 µM | 28% | 99% | 18.4 | 30.8
14.9 µM | 14.3 µM | CCOC(=O)[C@@H]1C[C@@H]2C(=O)CCCC[C@@H]2N1C(=O)c1ccccc1 (racemic) | 95% | > 200 µM |  | 59% | >13.4 | >13.9
 | 26.3 µM | Cc1ccc(S(=O)(=O)N2[C@H](C(=O)O)C[C@@H]3/C(=N/Nc4ccccc4)CCCC[C@@H]32)cc1 (racemic) | 81% | > 200 µM |  | 25% |  | >7.6
11.7 µM | 1.6 µM | O=C1CCCC[C@@H]2[C@@H]1[C@H](c1cccc(F)c1)CN2Cc1ccccc1 (racemic) | 97% | > 50 µM | 63% | 83% | >4.2 | >31.8
7.7 µM | 4.6 µM | O=C1CCCC[C@H]2[C@H]1[C@@H](c1ccccc1)CN2Cc1ccccc1 (racemic) | 96% | 134 µM | 85% | 71% | 17.3 | 29.2
28.1 µM |  | Cc1ccc(S(=O)(=O)N2[C@H](C(=O)NCCc3ccccc3)C[C@@H]3C(=O)CCCC[C@@H]32)cc1 (racemic) | 48% | 153 µM |  | 66% | 5.4 | 
18.2 µM | 11.5 µM | C[C@]12C[C@@H](Cc3ccccc3)N(Cc3ccccc3)[C@H]1CCCC(=O)N2 (racemic) | 95% | > 50 µM | 60% | 87% | >2.7 | >4.3
24.1 µM | 12.4 µM | O=C1CCCC[C@H]2[C@H](N1)[C@@H](c1ccccc1)CN2Cc1ccccc1 (racemic) | 59% | > 200 µM | 98% | 80% | >8.3 | >16.1
7.5 µM | 5.6 µM | O=C1CCCC[C@@H]2[C@H](C[C@H](Cc3ccccc3)N2Cc2ccccc2)N1 (racemic) | 99% | > 50 µM | 61% | 82% | >6.6 | >8.8
9 µM | 4.47 µM | CC(C)(C)OC(=O)N1CC[C@H]2[C@H](C(=O)C1)[C@@H](c1ccccc1)CN2Cc1ccccc1 (racemic) | 99% | > 50 µM | 61% | 94% | >5.5 | >11.2
16.5 µM | 11.4 µM | O=C1CCCC[C@@H]2[C@H]1[C@@H](c1ccccc1)CN2S(=O)(=O)c1ccccc1 (racemic) | 88% | > 200 µM | 84% | 78% | 12.1 | 17.6
